# Results taken from ChEMBL document CHEMBL1127785, “[[omega-(Heterocyclylamino)alkoxy]benzyl]-2,4-thiazolidinediones as potent antihyperglycemic agents” (1994).
# Active and inactive are the calls of the source. No cut-off for these calls is given here.
# Experiments:
# Mus musculus [1] = species: Mus musculus; assay: Antihyperglycemic potency dose producing approximately 25% reduction in area under glucose tolerance curve; assay type: functional
# In short: (§1)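 C57 Bl/6 ob/ob mice, 9–10 weeks old at purchase, 6–8 per group, kept at 26 ± 2 °C on a 12 h light/dark cycle. Compound was mixed into powdered diet, given fresh daily for 8 days. Mice were then fasted 5 h and given oral glucose 3 g/kg. Tail blood glucose was measured at 0, 45, 90 and 135 min by hexokinase/G6PDH. Read-out is % AUC reduction vs controls (trapezoid rule), Student's t-test.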
# [2] = Selectivity ratio for Antihyperglycemic potency dose and No significant effect dose; assay type: functional
# Mus musculus [3] = species: Mus musculus; assay: No significant effect dose level on blood hemoglobin; assay type: functional
# In short: (§2)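 Blood hemoglobin content was measured in C57 Bl/6 ob/ob mice after 8 days of compound given by dietary admixture. The value is the highest dose (µmol/kg of diet) with no significant reduction in blood hemoglobin.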
# Mus musculus [4] = assay: Percent reduction in area under glucose tolerance curve at 100 uM/kg dose in diet of mice.; assay type: functional; in short: as §1
# Mus musculus [5] = assay: Percent reduction in area under glucose tolerance curve (AUC) was determined at 10 umol/kg dose of diet in mice; assay type: functional; in short: as §1
# Mus musculus [6] = assay: Percent reduction in area under glucose tolerance curve (AUC) was determined at 3 umol/kg dose of diet in mice; assay type: functional; in short: as §1
# Mus musculus [7] = assay: Percent reduction in area under glucose tolerance curve (AUC) was determined at 1000 umol/kg dose of diet in mice; assay type: functional; in short: as §1
# Mus musculus [8] = assay: Percent reduction in area under glucose tolerance curve (AUC) was determined at 3000 umol/kg dose of diet in mice; assay type: functional; in short: as §1
# Mus musculus [9] = assay: Percent reduction in area under glucose tolerance curve at 300 uM/kg dose in diet of mice.; assay type: functional; in short: as §1
# Mus musculus [10] = assay: Percent reduction in area under glucose tolerance curve (AUC) was determined at 100 umol/kg dose of diet in mice; IA = No significant activity; assay type: functional, organism-based; in short: as §1
# Mus musculus [11] = assay: Percent reduction in area under glucose tolerance curve (AUC) was determined at 10 umol/kg dose of diet in mice; IA = No significant activity; assay type: functional, organism-based; in short: as §1
# Mus musculus [12] = assay: Percent reduction in area under glucose tolerance curve (AUC) was determined at 300 umol/kg dose of diet in mice; IA = No significant activity; assay type: functional, organism-based; in short: as §1
# Mus musculus [13] = species: Mus musculus; assay: No significant effect dose level on blood hemoglobin.; assay type: functional; in short: as §2
# Mus musculus [14] = assay: Percent reduction in area under glucose tolerance curve (AUC) was determined at 30 umol/kg dose of diet in mice; assay type: functional; in short: as §1
# Mus musculus [15] = assay: Percent reduction in area under glucose tolerance curve (AUC) was determined at 3 umol/kg dose of diet in mice; IA = No significant activity; assay type: functional, organism-based; in short: as §1
# Mus musculus [16] = assay: Percent reduction in area under glucose tolerance curve (AUC) was determined at 30 umol/kg dose of diet in mice; IA = No significant activity; assay type: functional, organism-based; in short: as §1
# Mus musculus [17] = assay: Percent reduction in area under glucose tolerance curve (AUC) was determined at 1000 umol/kg dose of diet in mice; IA = No significant activity; assay type: functional, organism-based; in short: as §1
# Mus musculus [18] = assay: Percent reduction in area under glucose10 umol/kg dose of diet in mice; assay type: functional; in short: as §1
smiles,measurement,setting,value
CN(CCOc1ccc(CC2SC(=O)NC2=O)cc1)c1ncccn1 (centres undefined),Dose,Mus musculus [1],10 µM/kg
same,Selectivity ratio,[2],10
same,Dose,Mus musculus [3],100 µM/kg
same,Reduction,Mus musculus [4],43%
same,Reduction,Mus musculus [5],18%
same,Reduction,Mus musculus [6],18%
CCc1ccc(CCOc2ccc(CC3SC(=O)NC3=O)cc2)nc1 (centres undefined) [PIOGLITAZONE],Reduction,Mus musculus [7],62%
same,Reduction,Mus musculus [8],63%
same,Reduction,Mus musculus [9],35%
same,Reduction,Mus musculus [10],inactive
CN(CCOc1ccc(CC2SC(=O)NC2=O)cc1)c1nccc(-c2ccccc2)n1 (centres undefined),Reduction,Mus musculus [11],Not significant
CN(CCOc1ccc(CC2CC(=O)NC2=O)cc1)c1nc2ccccc2o1 (centres undefined),Reduction,Mus musculus [12],Not significant
CN(CCOc1ccc(CC2SC(=O)NC2=O)cc1)c1nc2ccccc2o1 (centres undefined) [BRL-48482],Dose,Mus musculus [1],3 µM/kg
same,Dose,Mus musculus [13],30 µM/kg
same,Selectivity ratio,[2],10
same,Reduction,Mus musculus [14],52%
same,Reduction,Mus musculus [4],57%
same,Reduction,Mus musculus [9],42%
CN(CCOc1ccc(CC2SC(=O)NC2=O)cc1)c1cnccn1 (centres undefined),Reduction,Mus musculus [4],46%
same,Reduction,Mus musculus [11],Not significant
CC1(COc2ccc(CC3SC(=O)NC3=O)cc2)CCCCC1 (centres undefined) [CIGLITAZONE],Reduction,Mus musculus [8],41%
same,Reduction,Mus musculus [12],inactive
O=C(NCCOc1ccc(CC2SC(=O)NC2=O)cc1)Nc1ccc(Cl)cc1 (centres undefined),Reduction,Mus musculus [12],Not significant
Cc1nc(N(C)CCOc2ccc(CC3SC(=O)NC3=O)cc2)oc1C (centres undefined),Reduction,Mus musculus [14],33%
same,Reduction,Mus musculus [15],Not significant
same,Reduction,Mus musculus [5],16%
CN(CCOc1ccc(CC2[Se]C(=O)NC2=O)cc1)c1nc2ccccc2o1 (centres undefined),Reduction,Mus musculus [4],45%
same,Reduction,Mus musculus [11],Not significant
CN(CCOc1ccc(CC2SC(=O)NC2=O)cc1)C(=O)NCc1ccccc1 (centres undefined),Reduction,Mus musculus [16],Not significant
same,Reduction,Mus musculus [9],41%
O=C(NCCOc1ccc(CC2SC(=O)NC2=O)cc1)Nc1ccc(Cl)c(Cl)c1 (centres undefined),Reduction,Mus musculus [12],Not significant
Cc1csc(N(C)CCOc2ccc(CC3SC(=O)NC3=O)cc2)n1 (centres undefined),Reduction,Mus musculus [14],53%
same,Reduction,Mus musculus [5],28%
same,Reduction,Mus musculus [6],14%
O=C(NCCOc1ccc(CC2SC(=O)NC2=O)cc1)Nc1ccccc1 (centres undefined),Reduction,Mus musculus [7],58%
same,Reduction,Mus musculus [4],21%
CN(CCOc1ccc(CC2SC(=O)NC2=O)cc1)c1ccncc1 (centres undefined),Reduction,Mus musculus [11],Not significant
CN(CCOc1ccc(CCC2SC(=O)NC2=O)cc1)c1nc2ccccc2o1 (centres undefined),Reduction,Mus musculus [10],Not significant
CN(CCOc1ccc(CC2SC(=O)NC2=O)cc1)c1nc(-c2ccccc2)cs1 (centres undefined),Reduction,Mus musculus [16],Not significant
same,Reduction,Mus musculus [4],34%
CN(CCCOc1ccc(CC2SC(=O)NC2=O)cc1)c1nc2ccccc2o1 (centres undefined),Reduction,Mus musculus [9],32%
same,Reduction,Mus musculus [10],inactive
Cc1nc(N(C)CCOc2ccc(CC3SC(=O)NC3=O)cc2)sc1C (centres undefined),Reduction,Mus musculus [14],47%
same,Reduction,Mus musculus [11],Not significant
CN(CCOc1ccc(CC2SC(=O)NC2=O)cc1)c1ccc([N+](=O)[O-])cn1 (centres undefined),Reduction,Mus musculus [16],Not significant
Cc1sc(N(C)CCOc2ccc(CC3SC(=O)NC3=O)cc2)nc1-c1ccccc1 (centres undefined),Reduction,Mus musculus [14],20%
same,Reduction,Mus musculus [4],37%
same,Reduction,Mus musculus [11],Not significant
Cc1c(C)c2c(c(C)c1O)CCC(C)(COc1ccc(CC3SC(=O)NC3=O)cc1)O2 (centres undefined) [TROGLITAZONE],Dose,Mus musculus [1],400 µM/kg
same,Selectivity ratio,[2],1.5
same,Dose,Mus musculus [3],600 µM/kg
same,Reduction,Mus musculus [8],48%
same,Reduction,Mus musculus [9],20%
same,Reduction,Mus musculus [10],inactive
O=C(NCCOc1ccc(CC2SC(=O)NC2=O)cc1)Nc1ccc(F)cc1 (centres undefined),Reduction,Mus musculus [17],Not significant
Cc1ccnc(N(C)CCOc2ccc(CC3SC(=O)NC3=O)cc2)c1 (centres undefined),Reduction,Mus musculus [14],34%
same,Reduction,Mus musculus [9],41%
same,Reduction,Mus musculus [15],Not significant
Cc1nc(N(C)CCOc2ccc(CC3SC(=O)NC3=O)cc2)sc1-c1ccccc1 (centres undefined),Dose,Mus musculus [1],3 µM/kg
same,Dose,Mus musculus [13],<300 µM/kg
same,Selectivity ratio,[2],< 100
same,Reduction,Mus musculus [4],39%
same,Reduction,Mus musculus [5],27%
same,Reduction,Mus musculus [6],33%
O=C1NC(=O)C(Cc2ccc(OCCNc3nc4ccccc4o3)cc2)S1 (centres undefined),Reduction,Mus musculus [16],Not significant
same,Reduction,Mus musculus [4],44%
CN(CCOc1ccc(CC2SC(=O)NC2=O)cc1)c1ccccn1 (centres undefined) [ROSIGLITAZONE],Dose,Mus musculus [1],3 µM/kg
same,Dose,Mus musculus [13],300 µM/kg
same,Selectivity ratio,[2],100
same,Reduction,Mus musculus [18],31%
same,Reduction,Mus musculus [14],41%
same,Reduction,Mus musculus [4],56%
same,Reduction,Mus musculus [9],61%
same,Reduction,Mus musculus [6],17%
